Data published in ChEMBL document CHEMBL3797138, “Discovery of a Selective and Potent Inhibitor of Mitogen-Activated Protein Kinase-Interacting Kinases 1 and 2 (MNK1/2) Utilizing Structure-Based Drug Design” (J Med Chem, 2016).
Converted amounts (≈) assume the structure as drawn.

Tests used:
[1] = target: MAP kinase-interacting serine/threonine-protein kinase 1 (Homo sapiens, UniProt Q9BUB5); experiment: Inhibition of ERK2-activated full length wild type MNK1a (unknown origin) using biotin-SGSGKRREILSRRPSYR-NH2 as substrate after 2 hrs by HTRF assay
Sequence of MAP kinase-interacting serine/threonine-protein kinase 1 (Q9BUB5 whole entry): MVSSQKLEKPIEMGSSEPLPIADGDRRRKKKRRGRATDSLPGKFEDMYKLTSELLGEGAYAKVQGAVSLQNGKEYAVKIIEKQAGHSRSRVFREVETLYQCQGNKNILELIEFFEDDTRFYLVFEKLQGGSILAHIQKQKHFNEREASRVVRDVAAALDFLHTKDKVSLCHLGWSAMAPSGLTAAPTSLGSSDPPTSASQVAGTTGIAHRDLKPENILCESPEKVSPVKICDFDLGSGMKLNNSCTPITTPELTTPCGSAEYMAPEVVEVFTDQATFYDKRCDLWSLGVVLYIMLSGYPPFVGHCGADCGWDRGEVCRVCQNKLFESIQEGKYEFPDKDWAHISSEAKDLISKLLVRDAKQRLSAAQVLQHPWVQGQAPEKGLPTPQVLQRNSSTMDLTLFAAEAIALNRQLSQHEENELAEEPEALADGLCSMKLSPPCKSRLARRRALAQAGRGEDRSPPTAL
Outline: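 In-house full-length MNK1a (0.5 nM final) activated by full-length ERK2 (0.5 nM final). Biotin-crebtide 200 nM and ATP 200 µM. Buffer: 50 mM Hepes pH 7.5, 5 mM MgCl2, 0.05% BSA, 0.01% Tween-20, 1 mM DTT, 2.5% DMSO. Reaction run 2 h, then stopped with EDTA/KF buffer holding Eu-anti-phospho-creb (0.23 nM) and streptavidin-XL665 (50 nM). Read by HTRF after overnight development in the dark.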

[2] = target: MAP kinase-interacting serine/threonine-protein kinase 2 (Homo sapiens, UniProt Q9HBH9); experiment: Inhibition of N-terminal 6His-tagged recombinant human full length wild type MNK2b using biotin-SGSGKRREILSRRPSYR-NH2 as substrate after 1 hr by HTRF assay
Sequence of MAP kinase-interacting serine/threonine-protein kinase 2 (Q9HBH9 whole entry): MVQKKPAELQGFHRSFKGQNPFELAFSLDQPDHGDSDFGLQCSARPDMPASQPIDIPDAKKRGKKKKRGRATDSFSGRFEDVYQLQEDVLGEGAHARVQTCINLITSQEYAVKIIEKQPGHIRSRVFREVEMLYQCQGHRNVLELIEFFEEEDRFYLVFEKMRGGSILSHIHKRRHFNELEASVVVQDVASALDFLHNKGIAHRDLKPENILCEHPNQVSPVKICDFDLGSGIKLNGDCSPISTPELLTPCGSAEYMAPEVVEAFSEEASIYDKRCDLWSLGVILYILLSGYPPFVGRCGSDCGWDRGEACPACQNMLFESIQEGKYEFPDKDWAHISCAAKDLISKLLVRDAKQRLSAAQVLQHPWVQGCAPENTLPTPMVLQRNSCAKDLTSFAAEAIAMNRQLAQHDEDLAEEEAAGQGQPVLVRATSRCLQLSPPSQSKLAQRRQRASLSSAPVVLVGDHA
Outline: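 Commercial full-length wild-type MNK2b at 1 nM final, with biotin-crebtide 200 nM and ATP 200 µM. Buffer: 50 mM Hepes pH 7.5, 5 mM MgCl2, 0.05% BSA, 0.01% Tween-20, 1 mM DTT, 2.5% DMSO. Stop/detection buffer: 20 mM EDTA, 0.1% BSA, 0.4 M KF, with Eu-anti-phospho-creb antibody 0.23 nM and SA-XL665 50 nM. Developed overnight in the dark at room temperature; HTRF read, excitation 320 nm, emission 665 nm.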

[3] = target: Cyclin-dependent kinase 1 (Homo sapiens, UniProt P06493); experiment: Inhibition of CDK1 (unknown origin)
Sequence of Cyclin-dependent kinase 1 (P06493 whole entry): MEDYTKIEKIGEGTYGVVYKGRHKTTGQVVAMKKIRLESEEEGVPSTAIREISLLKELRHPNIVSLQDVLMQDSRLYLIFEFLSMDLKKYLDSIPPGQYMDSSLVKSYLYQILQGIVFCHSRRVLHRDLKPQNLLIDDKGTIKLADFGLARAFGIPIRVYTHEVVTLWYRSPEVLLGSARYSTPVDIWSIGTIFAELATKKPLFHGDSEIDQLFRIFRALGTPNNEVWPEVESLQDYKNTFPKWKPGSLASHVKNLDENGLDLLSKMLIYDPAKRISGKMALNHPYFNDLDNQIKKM

[4] = target: Cyclin-dependent kinase 2 (Homo sapiens, UniProt P24941); experiment: Inhibition of CDK2 (unknown origin)
[5] = Solubility of the compound at pH 7.4 by high throughput assay; details: buffer
[6] = Lipophilicity, log D of the compound at pH 7.4; details: buffer
[7] = target: MAP kinase-interacting serine/threonine-protein kinase 1/2 (Homo sapiens, UniProt Q9HBH9+Q9BUB5); experiment: Inhibition of MNK1/2 in human KMS11-luc cells assessed as inhibition of EIF4E phosphorylation at S209 after 3 hrs by quantitative electrochemiluminescence assay; type: cell-based
Outline: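 KMS11-luc cells seeded at 300,000 cells/well and exposed to compounds for 3 h at 37 °C, 5% CO2, then lysed in well with Triton-based buffer. Lysate captured overnight at 4 °C on blocked ECL plates. Detection: anti-phospho-EIF4E (S209) antibody 1:200 plus sulfo-tag goat anti-rabbit 1:400, 2 h at room temperature, electrochemiluminescence read. Phospho-EIF4E signal normalized to total YB1 for EC50.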

[8] = Apparent permeability across apical to basolateral side in human Caco2 cells; details: Caco-2
[9] = Efflux ratio of apparent permeability across basolateral to apical side over apical to basolateral side in human Caco2 cells; details: Caco-2
[10] = target: Cyclin-dependent kinase 9 (Homo sapiens, UniProt P50750); experiment: Inhibition of CDK9 (unknown origin)
Sequence of Cyclin-dependent kinase 9 (P50750 whole entry): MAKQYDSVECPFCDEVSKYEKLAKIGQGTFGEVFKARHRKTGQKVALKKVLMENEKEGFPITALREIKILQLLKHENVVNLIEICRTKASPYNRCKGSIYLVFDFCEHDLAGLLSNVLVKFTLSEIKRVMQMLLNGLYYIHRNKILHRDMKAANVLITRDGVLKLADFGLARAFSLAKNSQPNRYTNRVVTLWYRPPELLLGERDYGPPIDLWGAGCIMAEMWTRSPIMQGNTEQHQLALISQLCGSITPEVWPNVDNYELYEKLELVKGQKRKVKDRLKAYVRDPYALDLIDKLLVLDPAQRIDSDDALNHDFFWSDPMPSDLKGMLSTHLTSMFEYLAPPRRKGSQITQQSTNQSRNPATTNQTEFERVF

[11] = Antiproliferative activity against luciferase expressing human KMS11 cells after 5 days by CellTiter-Glo luminescent assay; type: functional, cell-based; details: KMS-11, 120 h
Outline: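 KMS11-luc cells seeded at 2500 cells/well; compounds added 2 h after seeding, then incubated 5 days at 37 °C, 5% CO2. CellTiter-Glo added in equal volume, shaken 2 min, kept 10 min dark at room temperature, and luminescence read. EC50 fitted from % inhibition versus concentration (µM) with a four-parameter equation.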

[12] = target: Calcium/calmodulin-dependent protein kinase type II subunit delta (Homo sapiens, UniProt Q13557); experiment: Inhibition of CAMK2D (unknown origin)
Sequence of Calcium/calmodulin-dependent protein kinase type II subunit delta (Q13557 whole entry): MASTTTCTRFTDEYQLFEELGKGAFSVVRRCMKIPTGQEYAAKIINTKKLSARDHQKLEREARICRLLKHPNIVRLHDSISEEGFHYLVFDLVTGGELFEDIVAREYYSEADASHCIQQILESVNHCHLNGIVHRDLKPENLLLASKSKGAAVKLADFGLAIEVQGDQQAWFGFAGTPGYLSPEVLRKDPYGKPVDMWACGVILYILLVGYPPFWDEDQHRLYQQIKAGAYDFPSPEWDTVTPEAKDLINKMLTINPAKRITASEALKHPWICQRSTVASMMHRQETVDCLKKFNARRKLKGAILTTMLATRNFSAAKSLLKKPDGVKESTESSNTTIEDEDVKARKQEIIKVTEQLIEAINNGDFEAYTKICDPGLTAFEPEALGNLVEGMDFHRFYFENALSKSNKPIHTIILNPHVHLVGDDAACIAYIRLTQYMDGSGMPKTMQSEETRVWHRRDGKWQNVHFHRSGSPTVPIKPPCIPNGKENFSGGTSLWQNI

[13] = target: T1, Receptor-type tyrosine-protein kinase FLT3 (Homo sapiens, UniProt P36888); experiment: Inhibition of FLT3 (unknown origin)
T1 sequence (P36888 whole entry): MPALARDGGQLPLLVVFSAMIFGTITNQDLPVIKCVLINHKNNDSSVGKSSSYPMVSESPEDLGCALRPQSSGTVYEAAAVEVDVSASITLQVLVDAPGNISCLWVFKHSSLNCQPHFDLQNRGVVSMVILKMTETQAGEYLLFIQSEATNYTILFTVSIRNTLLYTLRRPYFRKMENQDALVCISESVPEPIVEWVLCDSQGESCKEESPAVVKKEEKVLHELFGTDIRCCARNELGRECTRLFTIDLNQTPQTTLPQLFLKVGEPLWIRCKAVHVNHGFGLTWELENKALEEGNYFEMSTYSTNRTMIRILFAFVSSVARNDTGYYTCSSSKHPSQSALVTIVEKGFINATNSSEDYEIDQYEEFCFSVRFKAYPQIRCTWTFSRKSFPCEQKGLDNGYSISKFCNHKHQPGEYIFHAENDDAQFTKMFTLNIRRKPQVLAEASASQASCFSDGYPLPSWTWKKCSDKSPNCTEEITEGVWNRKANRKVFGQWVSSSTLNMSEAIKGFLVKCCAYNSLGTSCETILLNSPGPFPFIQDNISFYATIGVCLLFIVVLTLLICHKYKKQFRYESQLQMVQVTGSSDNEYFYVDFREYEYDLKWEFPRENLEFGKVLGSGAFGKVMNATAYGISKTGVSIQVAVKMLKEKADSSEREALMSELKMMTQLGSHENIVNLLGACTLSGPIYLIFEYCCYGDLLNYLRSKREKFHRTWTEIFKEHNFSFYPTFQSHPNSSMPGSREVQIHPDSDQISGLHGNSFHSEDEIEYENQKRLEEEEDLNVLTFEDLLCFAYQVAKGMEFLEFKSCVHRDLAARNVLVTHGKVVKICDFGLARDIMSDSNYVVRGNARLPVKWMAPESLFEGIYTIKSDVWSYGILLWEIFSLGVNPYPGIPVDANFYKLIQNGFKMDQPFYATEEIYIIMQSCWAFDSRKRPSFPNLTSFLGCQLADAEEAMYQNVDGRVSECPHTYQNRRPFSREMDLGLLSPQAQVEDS

[14] = target: Serine/threonine-protein kinase pim-2 (Homo sapiens, UniProt Q9P1W9); experiment: Inhibition of PIM2 (unknown origin)
Sequence of Serine/threonine-protein kinase pim-2 (Q9P1W9 whole entry): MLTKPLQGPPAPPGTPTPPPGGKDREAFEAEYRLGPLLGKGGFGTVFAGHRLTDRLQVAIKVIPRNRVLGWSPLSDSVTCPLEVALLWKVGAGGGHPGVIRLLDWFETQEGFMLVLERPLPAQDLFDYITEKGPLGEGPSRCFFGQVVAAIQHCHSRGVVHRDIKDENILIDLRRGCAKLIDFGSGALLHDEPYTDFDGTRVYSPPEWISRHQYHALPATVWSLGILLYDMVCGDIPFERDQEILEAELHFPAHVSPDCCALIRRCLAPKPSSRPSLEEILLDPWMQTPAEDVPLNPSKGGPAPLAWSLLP

[15] = target: Rho-associated protein kinase 2 (Homo sapiens, UniProt O75116); experiment: Inhibition of ROCK2 (unknown origin)
Sequence of Rho-associated protein kinase 2 (O75116 whole entry): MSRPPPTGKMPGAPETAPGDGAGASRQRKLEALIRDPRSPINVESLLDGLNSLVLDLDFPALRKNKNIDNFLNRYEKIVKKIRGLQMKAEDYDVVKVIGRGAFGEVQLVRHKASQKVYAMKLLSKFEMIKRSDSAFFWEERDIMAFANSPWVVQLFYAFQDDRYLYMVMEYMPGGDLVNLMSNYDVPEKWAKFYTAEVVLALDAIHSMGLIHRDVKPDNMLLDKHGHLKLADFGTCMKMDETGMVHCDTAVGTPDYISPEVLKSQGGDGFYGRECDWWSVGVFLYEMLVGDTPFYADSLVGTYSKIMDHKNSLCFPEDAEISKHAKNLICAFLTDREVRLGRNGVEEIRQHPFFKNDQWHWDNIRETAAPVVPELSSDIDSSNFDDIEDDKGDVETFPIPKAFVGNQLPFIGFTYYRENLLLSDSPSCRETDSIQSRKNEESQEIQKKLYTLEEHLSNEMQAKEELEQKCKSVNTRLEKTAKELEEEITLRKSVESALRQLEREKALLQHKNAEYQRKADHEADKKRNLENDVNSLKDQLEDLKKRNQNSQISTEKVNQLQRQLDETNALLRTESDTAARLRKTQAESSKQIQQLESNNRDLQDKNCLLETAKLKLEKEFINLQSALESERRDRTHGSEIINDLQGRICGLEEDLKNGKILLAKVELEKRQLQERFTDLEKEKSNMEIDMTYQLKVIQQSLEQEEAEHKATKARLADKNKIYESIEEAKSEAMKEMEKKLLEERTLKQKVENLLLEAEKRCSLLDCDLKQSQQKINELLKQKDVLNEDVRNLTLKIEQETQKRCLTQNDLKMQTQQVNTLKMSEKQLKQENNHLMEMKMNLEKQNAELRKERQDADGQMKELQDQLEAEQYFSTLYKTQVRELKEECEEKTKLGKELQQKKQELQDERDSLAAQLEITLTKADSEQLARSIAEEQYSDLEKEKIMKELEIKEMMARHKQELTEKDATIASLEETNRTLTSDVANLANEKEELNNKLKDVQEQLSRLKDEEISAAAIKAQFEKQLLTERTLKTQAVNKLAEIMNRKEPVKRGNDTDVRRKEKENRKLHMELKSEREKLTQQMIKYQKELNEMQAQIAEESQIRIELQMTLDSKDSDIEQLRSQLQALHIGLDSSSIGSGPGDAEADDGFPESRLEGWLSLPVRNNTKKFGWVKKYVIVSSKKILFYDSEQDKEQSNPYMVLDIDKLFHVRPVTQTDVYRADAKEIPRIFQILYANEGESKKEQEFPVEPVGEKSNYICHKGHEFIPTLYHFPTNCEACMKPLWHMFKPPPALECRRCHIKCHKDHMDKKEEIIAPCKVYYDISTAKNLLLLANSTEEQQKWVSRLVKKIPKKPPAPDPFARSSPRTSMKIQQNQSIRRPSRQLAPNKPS

[16] = Inhibition of CYP450 (unknown origin); type: ADME, Homo sapiens
[17] = Intrinsic clearance in rat liver microsomes; type: ADME
[18] = Hepatic extraction ratio in rat liver microsomes; type: ADME; details: read-out: ERH

| SMILES | IC50 [1] [nM] | IC50 [2] [nM] | IC50 [3] [nM] | IC50 [4] [nM] | solubility [5] [µM] | logD [6] | EC50 [7] [nM] | Papp A→B [8] [×10⁻⁶ cm/s] | efflux ratio [9] | IC50 [10] [nM] | IC50 [12] [nM] | IC50 [13] [nM] | IC50 [14] [nM] | IC50 [15] [nM] | IC50 [16] [nM] | CLint [17] [µL/min/mg] | hepatic extraction ratio [18] | EC50 [11] [nM] |
| --- | --- | --- | --- | --- | --- | --- | --- | --- | --- | --- | --- | --- | --- | --- | --- | --- | --- | --- |
| Nc1ncccc1-c1nc2ccccc2[nH]1 | 700 | 900 | 10000 | 25000 | 300 (≈ 63.1 µg/mL) | 3 | – | – | – | – | – | – | – | – | – | – | – | – |
| CN(C)C(=O)c1cccc(-c2cnc(N)c(-c3nc4cccc(N5CCNCC5)c4[nH]3)c2)c1 | 4 | 2 | 1000 | 4000 | 102 (≈ 45 µg/mL) | 1.8 | 130 | 4 | 3.6 | – | – | – | – | – | – | – | – | – |
| C[C@H]1CN(c2cccc3nc(-c4nc(-c5cccc(C(=O)N(C)C)c5)cnc4N)n(C)c23)CCN1 | 1.5 | 0.7 | 1000 | 3400 | – | – | 3 | – | – | – | – | – | – | – | – | – | – | – |
| CC(=O)C1=C(O)C=C2Oc3c(C(N)=O)c(O)cc(O)c3[C@]2(C)C1=O | – | – | – | – | – | – | – | – | – | – | – | – | – | – | – | – | – | > 10000 |

The next lines start with results.

| IC50 [1] [nM] | IC50 [2] [nM] | IC50 [3] [nM] | IC50 [4] [nM] | solubility [5] [µM] | logD [6] | EC50 [7] [nM] | Papp A→B [8] [×10⁻⁶ cm/s] | efflux ratio [9] | IC50 [10] [nM] | IC50 [12] [nM] | IC50 [13] [nM] | IC50 [14] [nM] | IC50 [15] [nM] | IC50 [16] [nM] | CLint [17] [µL/min/mg] | hepatic extraction ratio [18] | SMILES | EC50 [11] [nM] |
| --- | --- | --- | --- | --- | --- | --- | --- | --- | --- | --- | --- | --- | --- | --- | --- | --- | --- | --- |
| 36 | 34 | 1000 | 5700 | – | 4.2 | – | – | – | – | – | – | – | – | – | – | – | CN(C)C(=O)c1cccc(-c2cnc(N)c(-c3nc4ccccc4[nH]3)c2)c1 | – |
| 80 | 20 | 1700 | 11000 | 70 (≈ 31 µg/mL) | 1.9 | 50 | 0.7 | 87 | – | – | – | – | – | – | – | – | CN(C)C(=O)c1cccc(-c2cnc(N)c(-c3nc4cccc(N5CCNCC5)c4[nH]3)n2)c1 | – |
| 2 | 1 | 500 | 1400 | 254 (≈ 116 µg/mL) | 1.1 | 5 | 9 | 2.3 | – | – | – | – | – | – | – | – | CN(C)C(=O)c1cccc(-c2cnc(N)c(-c3nc4cccc(N5CCNCC5)c4n3C)n2)c1 | – |
| 120 | 720 | 160 | 1300 | – | > 4.2 | – | – | – | – | – | – | – | – | – | – | – | Nc1ncc(-c2ccccc2)cc1-c1nc2ccccc2[nH]1 | – |
| 3 | 3 | > 25000 | > 25000 | 220 (≈ 104 µg/mL) | 1.9 | 0.6 | 5 | 5 | > 25000 | 690 | 280 | 730 | 370 | > 40000 | 32 | 0.54 | C[C@H]1CN(c2cccc3nc(-c4nc(-c5cc(C(=O)N(C)C)ccn5)cnc4N)n(C)c23)CCN1 | 1700 |
